In ChEMBL document CHEMBL2331148, “Design and synthesis of imidazole and triazole derivatives as Lp-PLA₂ inhibitors and the unexpected discovery of highly potent quaternary ammonium salts” (Bioorg Med Chem Lett, 2013):
The source made the active and inactive calls. No cut-off for these calls is given here.

Columns and labels:
Homo sapiens [1] = species: Homo sapiens; assay: Inhibition of human plasma Lp-PLA2 at 1 nM by liquid scintillation counting; assay type: cell-free
How it was run: (§1)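 Plasma used as the enzyme source. Compounds were added from DMSO solution to buffer of 50 mmol/L HEPES (pH 7.4) and 150 mmol/L NaCl. Preincubated 5 min at 37 °C, then [3H]PAF (1uCi) was added and incubated 10 min at 37 °C. Lipids were extracted with CHCl3/MeOH (2:1) and centrifuged at 12000g, 4 °C, 15 min. Supernatant radioactivity was counted. Result is % inhibition at the tested concentration.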

Oryctolagus cuniculus [2] = species: Oryctolagus cuniculus; assay: Inhibition of rabbit plasma Lp-PLA2 at 100 nM by liquid scintillation counting; assay type: cell-free; how it was run: as §1
Homo sapiens [3] = species: Homo sapiens; assay: Inhibition of human plasma Lp-PLA2 at 10 nM by liquid scintillation counting; assay type: cell-free; how it was run: as §1
Oryctolagus cuniculus [4] = species: Oryctolagus cuniculus; assay: Inhibition of rabbit plasma Lp-PLA2 at 10 nM by liquid scintillation counting; assay type: cell-free; how it was run: as §1
Oryctolagus cuniculus [5] = species: Oryctolagus cuniculus; assay: Inhibition of rabbit plasma Lp-PLA2 at 1 microM by liquid scintillation counting; assay type: cell-free; how it was run: as §1
Oryctolagus cuniculus [6] = species: Oryctolagus cuniculus; assay: Inhibition of rabbit plasma Lp-PLA2 at 10 microM by liquid scintillation counting; assay type: cell-free; how it was run: as §1
Mus musculus [7] = assay: Inhibition of plasma Lp-PLA2 in Apo-E mouse model at 50 mg/kg, ip measured after 24 hrs by in vivo inhibition assay; assay type: functional, organism-based; design: dose 50 mg/kg
Mus musculus [8] = assay: Inhibition of plasma Lp-PLA2 in Apo-E mouse model at 50 mg/kg, ip measured after 12 hrs by in vivo inhibition assay; assay type: functional, organism-based; design: dose 50 mg/kg

inhibition (Homo sapiens [1])	inhibition (Oryctolagus cuniculus [2])	inhibition (Homo sapiens [3])	inhibition (Oryctolagus cuniculus [4])	inhibition (Oryctolagus cuniculus [5])	inhibition (Oryctolagus cuniculus [6])	SMILES	inhibition (Mus musculus [7])	inhibition (Mus musculus [8])
65%	88%	88%	25%			CCCc1nnc(Cn2c(SCc3ccc(F)cc3)nc(=O)c3c2CCC3)n1Cc1ccc(-c2ccc(C(F)(F)F)cc2)cc1		
64%	90%	82%	20%			CCN1CCN(Cc2nnc(Cn3c(SCc4ccc(F)cc4)nc(=O)c4c3CCC4)n2Cc2ccc(-c3ccc(C(F)(F)F)cc3)cc2)CC1		
	67%			95%		O=c1nc(SCc2ccc(F)cc2)n(Cc2nncn2Cc2ccc(-c3ccc(C(F)(F)F)cc3)cc2)c2c1CCC2		
85%	99%	97%	97%			C[N+](C)(Cc1ccc(F)cc1)Cc1cnc(Cn2c(SCc3ccc(F)cc3)nc(=O)c3c2CCC3)n1Cc1ccc(-c2ccc(C(F)(F)F)cc2)cc1		
				16%	20%	CCN(CC)CCn1c(-c2ccc(-c3ccc(C(F)(F)F)cc3)cc2)cnc1Cn1c(SCc2ccc(F)cc2)nc(=O)c2c1CCC2		
68%	87%	93%	34%			O=c1nc(SCc2ccc(F)cc2)n(Cc2nnc(C3CC3)n2Cc2ccc(-c3ccc(C(F)(F)F)cc3)cc2)c2c1CCC2		
					3%	O=c1nc(SCc2ccc(F)cc2)n(Cc2nccn2Cc2ccc(-c3ccccc3)cc2)c2c1CCC2		
38%	86%	77%	16%			CN(Cc1nnc(Cn2c(SCc3ccc(F)cc3)nc(=O)c3c2CCC3)n1Cc1ccc(-c2ccc(C(F)(F)F)cc2)cc1)C1CC1		
71%	91%	92%	34%			CC(C)c1nnc(Cn2c(SCc3ccc(F)cc3)nc(=O)c3c2CCC3)n1Cc1ccc(-c2ccc(C(F)(F)F)cc2)cc1		
95%	97%	99%	91%			C[N+](C)(Cc1ccc(F)cc1)Cc1nnc(Cn2c(SCc3ccc(F)cc3)nc(=O)c3c2CCC3)n1Cc1ccc(-c2ccc(C(F)(F)F)cc2)cc1	Active	
					27%	CCCCCCCCCCc1nnc(Cn2c(SCc3ccc(F)cc3)nc(=O)c3c2CCC3)n1CC		
					40%	CCn1c(Cc2ccc(-c3ccc(C(F)(F)F)cc3)cc2)nnc1Cn1c(SCc2ccc(F)cc2)nc(=O)c2c1CCC2		
54%	87%	75%	13%			CN(C)Cc1cnc(Cn2c(SCc3ccc(F)cc3)nc(=O)c3c2CCC3)n1Cc1ccc(-c2ccc(C(F)(F)F)cc2)cc1		
					28%	Cc1ccc(-c2ccc(Cn3ccnc3Cn3c(SCc4ccc(F)cc4)nc(=O)c4c3CCC4)cc2)cc1		
79%		97%	88%			O=c1nc(SCc2ccc(F)cc2)n(Cc2ncc(C[N+]3(Cc4ccc(F)cc4)CCCC3)n2Cc2ccc(-c3ccc(C(F)(F)F)cc3)cc2)c2c1CCC2		
				42%	88%	CCCCCCCCCCCCn1ccnc1Cn1c(SCc2ccc(F)cc2)nc(=O)c2c1CCC2		
60%	85%	78%	21%			CCN(CC)Cc1nnc(Cn2c(SCc3ccc(F)cc3)nc(=O)c3c2CCC3)n1Cc1ccc(-c2ccc(C(F)(F)F)cc2)cc1		
58%	86%	69%	11%			O=c1nc(SCc2ccc(F)cc2)n(Cc2ncc(CN3CCCCC3)n2Cc2ccc(-c3ccc(C(F)(F)F)cc3)cc2)c2c1CCC2		
	17%			80%		O=c1nc(SCc2ccc(F)cc2)n(Cc2nccn2Cc2ccc(-c3ccc(C(F)(F)F)cc3)cc2)c2c1CCC2		

inhibition (Homo sapiens [1])	inhibition (Oryctolagus cuniculus [2])	inhibition (Homo sapiens [3])	inhibition (Oryctolagus cuniculus [4])	inhibition (Oryctolagus cuniculus [5])	inhibition (Oryctolagus cuniculus [6])	SMILES	inhibition (Mus musculus [7])	inhibition (Mus musculus [8])
11%	79%	73%	10%			Cc1nnc(Cn2c(SCc3ccc(F)cc3)nc(=O)c3c2CCC3)n1Cc1ccc(-c2ccc(C(F)(F)F)cc2)cc1		
80%	99%	95%	82%			CCN(CC)CCN(Cc1ccc(-c2ccc(C(F)(F)F)cc2)cc1)C(=O)Cn1c(SCc2ccc(F)cc2)nc(=O)c2c1CCC2		Active
77%	93%	97%	91%			C[N+](C)(C)Cc1nnc(Cn2c(SCc3ccc(F)cc3)nc(=O)c3c2CCC3)n1Cc1ccc(-c2ccc(C(F)(F)F)cc2)cc1		
58%	73%	65%	23%			O=c1nc(SCc2ccc(F)cc2)n(Cc2nnc(CO)n2Cc2ccc(-c3ccc(C(F)(F)F)cc3)cc2)c2c1CCC2		
49%	75%	68%	7%			CCS(=O)(=O)NCc1nnc(Cn2c(SCc3ccc(F)cc3)nc(=O)c3c2CCC3)n1Cc1ccc(-c2ccc(C(F)(F)F)cc2)cc1		
21%	79%	67%	10%			O=c1nc(SCc2ccc(F)cc2)n(Cc2ncc(CN3CCCC3)n2Cc2ccc(-c3ccc(C(F)(F)F)cc3)cc2)c2c1CCC2		
23%	76%	69%	16%			C[C@@H]1CN(Cc2nnc(Cn3c(SCc4ccc(F)cc4)nc(=O)c4c3CCC4)n2Cc2ccc(-c3ccc(C(F)(F)F)cc3)cc2)C[C@H](C)O1		
				2%	50%	O=c1nc(SCc2ccc(F)cc2)n(Cc2nccn2Cc2ccc(-c3ccc(Cl)cc3)cc2)c2c1CCC2		
68%	90%	89%	29%			CC(O)c1nnc(Cn2c(SCc3ccc(F)cc3)nc(=O)c3c2CCC3)n1Cc1ccc(-c2ccc(C(F)(F)F)cc2)cc1 (configuration not stated)		
35%	85%	77%	13%			CC(C)N(C)Cc1nnc(Cn2c(SCc3ccc(F)cc3)nc(=O)c3c2CCC3)n1Cc1ccc(-c2ccc(C(F)(F)F)cc2)cc1		
71%	90%	93%	10%			CN(Cc1ccc(F)cc1)Cc1nnc(Cn2c(SCc3ccc(F)cc3)nc(=O)c3c2CCC3)n1Cc1ccc(-c2ccc(C(F)(F)F)cc2)cc1		
				21%	34%	CCn1c(Cn2c(SCc3ccc(F)cc3)nc(=O)c3c2CCC3)nnc1-c1ccc(-c2ccc(C(F)(F)F)cc2)cc1		
57%	82%	71%	11%			CN(C)C1CCN(Cc2nnc(Cn3c(SCc4ccc(F)cc4)nc(=O)c4c3CCC4)n2Cc2ccc(-c3ccc(C(F)(F)F)cc3)cc2)CC1		
44%	67%	67%	8%			CC(=O)NCc1nnc(Cn2c(SCc3ccc(F)cc3)nc(=O)c3c2CCC3)n1Cc1ccc(-c2ccc(C(F)(F)F)cc2)cc1		
52%	88%	75%	10%			CCN(CC)Cc1cnc(Cn2c(SCc3ccc(F)cc3)nc(=O)c3c2CCC3)n1Cc1ccc(-c2ccc(C(F)(F)F)cc2)cc1		
62%	88%	85%	21%			CN(C)Cc1nnc(Cn2c(SCc3ccc(F)cc3)nc(=O)c3c2CCC3)n1Cc1ccc(-c2ccc(C(F)(F)F)cc2)cc1		
45%	67%	51%	15%			COC(=O)C(C)(C)N1CCN(Cc2nnc(Cn3c(SCc4ccc(F)cc4)nc(=O)c4c3CCC4)n2Cc2ccc(-c3ccc(C(F)(F)F)cc3)cc2)CC1		
					6%	CCCCCCCCCCc1cnc(Cn2c(SCc3ccc(F)cc3)nc(=O)c3c2CCC3)n1CCN(CC)CC		
